Converted amounts (≈) assume the structure as drawn. The source made the active and inactive calls. The rule behind the calls is not given here.
How the values were obtained:
Shigella flexneri = assay: Antibacterial activity against Shigella flexneri 2457NR517 after 24 hrs by microbroth dilution method; format: functional; conditions: 2457NR517, 24 h
Summary of the method: (§1)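 Mueller-Hinton broth cultures grown at 37 °C with shaking to log phase, pelleted, resuspended in 0.85% saline to OD625 0.1. Broth microdilution per CLSI guidelines, final inoculum 5 × 10^5 CFU/mL, in triplicate, 24 h at 37 °C. Growth read as OD625. MIC is the lowest concentration giving complete growth inhibition versus untreated controls.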

[1] = tested on: Staphylococcus epidermidis; assay: Antibacterial activity against Staphylococcus epidermidis ATCC 12384 after 24 hrs by microbroth dilution method; format: functional; conditions: ATCC 12384, 24 h
Summary of the method: (§2)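 Microbroth dilution per CLSI guidelines. Organisms grown in Mueller−Hinton broth at 37 °C with shaking to log phase, pelleted, resuspended in 0.85% saline to OD625 0.1. Final inoculum 5 × 10^5 CFU/mL; triplicate; 24 h at 37 °C. OD625 read; MIC = lowest concentration completely inhibiting growth versus untreated controls.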

Enterococcus faecalis = assay: Antibacterial activity against Enterococcus faecalis ATCC 29212 after 24 hrs by microbroth dilution method; format: functional; conditions: ATCC 29212, 24 h; summary of the method: as §2
Acinetobacter baumannii = assay: Antibacterial activity against Acinetobacter baumannii ATCC 19606 after 24 hrs by microbroth dilution method; format: functional; conditions: ATCC 19606 = CIP 70.34 = JCM 6841, 24 h; summary of the method: as §2
Enterobacter cloacae = assay: Antibacterial activity against Enterobacter cloacae ATCC 13047 after 24 hrs by microbroth dilution method; format: functional; conditions: ATCC 13047, 24 h; summary of the method: as §2
Escherichia coli [2] = assay: Antibacterial activity against Escherichia coli K-12 after 24 hrs by microbroth dilution method; format: functional; conditions: K-12, 24 h; summary of the method: as §2
DNA topoisomerase 1 = target: T1, DNA topoisomerase 1 (Homo sapiens, UniProt P11387); assay: Inhibition of human DNA topoisomerase 1 using plasmid pBAD-GFPuv as substrate after 30 mins by agarose gel electrophoresis
T1 sequence (P11387 whole entry): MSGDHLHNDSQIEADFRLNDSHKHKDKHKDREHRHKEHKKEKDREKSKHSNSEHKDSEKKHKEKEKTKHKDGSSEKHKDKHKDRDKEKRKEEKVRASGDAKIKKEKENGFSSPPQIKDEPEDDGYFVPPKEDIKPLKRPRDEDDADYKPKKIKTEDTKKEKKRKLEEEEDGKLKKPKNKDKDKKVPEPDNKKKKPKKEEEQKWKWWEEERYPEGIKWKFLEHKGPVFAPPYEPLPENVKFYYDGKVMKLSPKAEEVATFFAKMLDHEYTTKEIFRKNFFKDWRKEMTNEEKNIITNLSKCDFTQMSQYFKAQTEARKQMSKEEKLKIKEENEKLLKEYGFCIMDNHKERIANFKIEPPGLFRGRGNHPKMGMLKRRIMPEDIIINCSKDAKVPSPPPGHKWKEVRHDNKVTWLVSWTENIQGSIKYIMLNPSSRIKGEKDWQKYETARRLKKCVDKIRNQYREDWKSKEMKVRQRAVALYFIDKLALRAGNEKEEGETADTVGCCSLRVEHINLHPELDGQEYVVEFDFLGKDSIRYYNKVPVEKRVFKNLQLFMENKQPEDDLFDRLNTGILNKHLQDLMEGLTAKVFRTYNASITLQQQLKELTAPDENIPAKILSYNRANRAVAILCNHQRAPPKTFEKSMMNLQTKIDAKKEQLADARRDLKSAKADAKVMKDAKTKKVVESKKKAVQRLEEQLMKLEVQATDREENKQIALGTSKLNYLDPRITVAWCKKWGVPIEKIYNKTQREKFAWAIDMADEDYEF

Staphylococcus aureus [3] = assay: Antibacterial activity against methicillin-resistant Staphylococcus aureus A960649 after 24 hrs by microbroth dilution method; format: functional; conditions: A960649, 24 h; summary of the method: as §1
Escherichia coli [4] = assay: Inhibition of Escherichia coli RNA topoisomerase 1 using circular RNA as substrate up to 50 uM after 1.5 hrs by SDS-PAGE analysis
Summary of the method: (§3)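 10 nM E. coli topoisomerase I premixed with reaction buffer and inhibitor diluted in DMSO, then circular RNA substrate added; 1.5 h incubation. Stopped with proteinase K/SDS/EDTA buffer. Trefoil RNA knot product separated from circular substrate on 15% TBE−urea gels and detected by phosphorimaging. DMSO-only control included.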

Staphylococcus aureus [5] = assay: Antibacterial activity against Staphylococcus aureus ATCC 29213 after 24 hrs by microbroth dilution method; format: functional; conditions: ATCC 29213, 24 h; summary of the method: as §2
[6] = Binding affinity to dA60.dT60 B-DNA duplex (unknown origin) assessed as induction of biphasic transition at <5 uM by UV-vis spectrophotometric analysis
Klebsiella pneumoniae = assay: Antibacterial activity against Klebsiella pneumoniae NR15410 after 24 hrs by microbroth dilution method; format: functional; conditions: NR15410, 24 h; summary of the method: as §2
[7] = Inhibition of Escherichia coli DNA topoisomerase 1 using plasmid pBAD-GFPuv as substrate after 15 mins by agarose gel electrophoresis
Summary of the method: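 E. coli topoisomerase I at 6 nM relaxing 150 ng supercoiled pBAD-GFPuv. 15 min at 37 °C, phenol-stopped, 1% agarose gel, ethidium stain. IC50 is the concentration leaving 50% DNA supercoiled; three independent determinations.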

Enterococcus faecium = assay: Antibacterial activity against Enterococcus faecium BM4105RF after 24 hrs by microbroth dilution method; format: functional; summary of the method: as §1
Staphylococcus aureus [8] = assay: Antibacterial activity against methicillin-resistant Staphylococcus aureus 33591 after 24 hrs by microbroth dilution method; format: functional; conditions: Staphylococcus aureus, 33591, 24 h; summary of the method: as §1
Pseudomonas aeruginosa = assay: Antibacterial activity against Pseudomonas aeruginosa ATCC 27853 after 24 hrs by microbroth dilution method; format: functional; conditions: ATCC 27853, 24 h; summary of the method: as §2
Escherichia coli [9] = assay: Antibacterial activity against Escherichia coli ATCC 25922 after 24 hrs by microbroth dilution method; format: functional; conditions: ATCC 25922, 24 h; summary of the method: as §2
Staphylococcus aureus [10] = assay: Antibacterial activity against Staphylococcus aureus ATCC 33591 after 24 hrs by microbroth dilution method; format: functional; conditions: ATCC 33591, 24 h; summary of the method: as §2
Citrobacter freundii = assay: Antibacterial activity against Citrobacter freundii 4747CFAA after 24 hrs by microbroth dilution method; format: functional; summary of the method: as §2
[11] = Binding affinity to dA60.dT60 B-DNA duplex (unknown origin) assessed as change in melting temperature at 10 uM by UV-vis spectrophotometric analysis
Summary of the method: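 UV melting of dA60·dT60 at 1 μM/duplex with compound at 10 μM. Buffer 10 mM sodium cacodylate, 0.1 mM EDTA, 100 mM NaCl, pH 7.0; duplex pre-annealed from 95 °C. Compound stocks in DMSO diluted into buffer. Heating at 0.2 °C/min, monitored at 260 nm, points every 1.0 °C; Tm taken from derivatives.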

DU-145 = assay: Cytotoxicity against human DU145 cells after 48 hrs by SRB assay; format: cell-based; conditions: for Activity: human, du-145, 48 h
Summary of the method: (§4)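 Cells cultured per ATCC protocols, seeded and grown 24 h (37 °C, 5% CO2), then treated in triplicate at final 20, 10, 5, 2.5, 1.25, 0.625 and 0.0625 μM for 48 h. Fixed with cold TCA (16% final, 4 °C, 1 h), stained with SRB in 1% acetic acid, dye solubilized in 10 mM Tris base, A560 read. IC50 derived; study in duplicate.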

Escherichia coli [12] = assay: Inhibition of Escherichia coli RNA topoisomerase-1 using circular RNA as substrate 10 uM after 1.5 hrs by SDS-PAGE analysis; summary of the method: as §3
[13] = Cytotoxicity against human PCS-201-010 cells after 48 hrs by SRB assay; format: cell-based; conditions: PCS-201-010, 48 h; summary of the method: as §4
Escherichia coli [14] = assay: Inhibition of Escherichia coli DNA gyrase using relaxed plasmid pBAD-GFPuv as substrate after 30 mins by agarose gel electrophoresis
Escherichia coli [15] = assay: Inhibition of Escherichia coli RNA topoisomerase 1 using circular RNA as substrate up to 80 uM after 1.5 hrs by SDS-PAGE analysis
Summary of the method: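 E. coli topoisomerase I (10 nM) premixed in reaction buffer with inhibitor diluted in DMSO, then circular RNA substrate added; 1.5 h. DMSO-only control included. Final inhibitor 2.5 to 80 μM. Stopped with proteinase K/SDS/EDTA. Trefoil RNA knot product resolved from substrate on 15% TBE-urea gels and detected by autoradiography.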

Row | SMILES | MIC (Shigella flexneri) [µg/mL] | MIC [1] [µg/mL] | MIC (Enterococcus faecalis) [µg/mL] | MIC (Acinetobacter baumannii) [µg/mL] | MIC (Enterobacter cloacae) [µg/mL] | MIC (Escherichia coli [2]) [µg/mL] | IC50 (DNA topoisomerase 1) [µM] | MIC (Staphylococcus aureus [3]) [µg/mL] | inhibition (Escherichia coli [4]) | MIC (Staphylococcus aureus [5]) [µg/mL] | Activity [6] | MIC (Klebsiella pneumoniae) [µg/mL] | IC50 [7] [µM] | MIC (Enterococcus faecium) [µg/mL] | MIC (Staphylococcus aureus [8]) [µg/mL] | MIC (Pseudomonas aeruginosa) [µg/mL] | MIC (Escherichia coli [9]) [µg/mL] | MIC (Staphylococcus aureus [10]) [µg/mL] | MIC (Citrobacter freundii) [µg/mL] | ΔTm [11] [°C] | other results
1 | CN1CCN(c2ccc3nc(-c4ccc(OCc5cn(CCCCN=[N+]=[N-])nn5)cc4)[nH]c3c2)CC1 | > 32 | > 32 | 16 to 32 (≈ 32.9 to 65.8 µM) | > 32 | > 32 | 16 (≈ 32.9 µM) | > 50 | > 32 | inactive | 16 to 32 (≈ 32.9 to 65.8 µM) | Active | > 32 | 21.5 | > 32 | > 32 | 16 (≈ 32.9 µM) | 16 (≈ 32.9 µM) | 16 (≈ 32.9 µM) | > 32 | 0.5 | –
2 | C#CCOCCCCCCCCOc1ccc(-c2nc3ccc(-c4nc5ccc(N6CCN(C)CC6)cc5[nH]4)cc3[nH]2)cc1 | > 38 | > 32 | 16 to 32 (≈ 27.1 to 54.2 µM) | > 32 | > 32 | 2 to 4 (≈ 3.39 to 6.77 µM) | > 50 | > 32 | – | > 32 | Active | > 32 | 2.8 | > 32 | > 32 | 16 to 32 (≈ 27.1 to 54.2 µM) | 16 to 32 (≈ 27.1 to 54.2 µM) | 16 to 32 (≈ 27.1 to 54.2 µM) | > 32 | 13.1 | Activity (DU-145): Toxic; inhibition (Escherichia coli [12]): Active
3 | C#CCOCCCCCCCCCCCCOc1ccc(-c2nc3ccc(-c4nc5ccc(N6CCN(C)CC6)cc5[nH]4)cc3[nH]2)cc1 | > 32 | > 32 | 16 to 32 (≈ 24.7 to 49.5 µM) | > 32 | > 32 | 16 (≈ 24.7 µM) | > 50 | > 32 | – | 16 to 32 (≈ 24.7 to 49.5 µM) | Active | > 32 | 4 | ≥ 32 | > 32 | 16 (≈ 24.7 µM) | 16 (≈ 24.7 µM) | 16 to 32 (≈ 24.7 to 49.5 µM) | > 32 | 1.2 | IC50 (DU-145; Homo sapiens, DU-145, 48 h): > 10 µM; IC50 [13]: > 10 µM; inhibition (Escherichia coli [14]): inactive; inhibition (Escherichia coli [12]): Active
4 | CCOc1ccc(-c2nc3cc(-c4nc5cc(N6CCN(C)CC6)ccc5[nH]4)ccc3[nH]2)cc1 | 1 to 2 (≈ 2.21 to 4.42 µM) | 1 (≈ 2.21 µM) | 16 to 32 (≈ 35.4 to 70.7 µM) | 8 (≈ 17.7 µM) | 4 (≈ 8.84 µM) | 16 (≈ 35.4 µM) | – | 0.5 (≈ 1.1 µM) | – | 2 to 4 (≈ 4.42 to 8.84 µM) | – | – | – | 0.3 (≈ 0.663 µM) | 1 (≈ 2.21 µM) | 16 (≈ 35.4 µM) | 16 (≈ 35.4 µM) | 2 to 4 (≈ 4.42 to 8.84 µM) | – | – | inhibition (Escherichia coli [15]): inactive
5 | C#CCOc1ccc(-c2nc3ccc(-c4nc5ccc(N6CCN(C)CC6)cc5[nH]4)cc3[nH]2)cc1 | 1 to 2 (≈ 2.16 to 4.32 µM) | 1 to 2 (≈ 2.16 to 4.32 µM) | – | > 32 | 32 (≈ 69.2 µM) | – | – | 1 to 2 (≈ 2.16 to 4.32 µM) | inactive | – | – | > 32 | – | 1 to 2 (≈ 2.16 to 4.32 µM) | – | 16 (≈ 34.6 µM) | 8 (≈ 17.3 µM) | – | 4 (≈ 8.65 µM) | – | Activity (DU-145): Toxic; inhibition (Escherichia coli [14]): inactive
